In article PMC4050191 (FEBS Open Bio, 2014):
Where two headings read alike, the source gives them in different places.

How the values were obtained:
[1] = target: C-terminal domain of human centrin 1 T138D (human); experiment: ITC
[2] = target: C-terminal domain of human centrin 1 T138E (human); experiment: ITC
[3] = target: C-terminal domain of human centrin 1 T138D (human); experiment: ITC; remark: listed apart in the source
[4] = target: C-terminal domain of human centrin 1 T138E (human); experiment: ITC; remark: listed apart in the source
C-HsCen1-T138E = experiment: ITC, peptide binding to C-HsCen1-T138E; design: species or system human; conditions: C-HsCen1-T138E versus C-HsCen1; +Ca2+ (Fig. S3)
Summary of the method: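 Binding measured by ITC at 30 °C. Cell contained E. coli-expressed, heat-treated, chromatographically purified centrin at 10 μM. N-acetylated, C-amidated target peptide at 100 μM was injected in 8–10 μL steps. Buffer was 50 mM MOPS, 100 mM NaCl, pH 7.5 with 1 mM CaCl₂. The first 2 μL injection was discarded. Baseline-corrected integrated heats were fitted for n, Ka and ΔH. Peptide-into-buffer injections gave dilution heat.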

C-HsCen1-T138D = experiment: ITC, peptide binding to C-HsCen1-T138D; design: species or system human; conditions: EDTA; C-HsCen1-T138D versus C-HsCen1
Summary of the method: (§1)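 Recombinant human centrin (full-length or C-terminal domain; Asp variants made by double-PCR mutagenesis) was expressed in E. coli BL21(DE3), heat-treated at 63 °C, then purified by ion-exchange, phenyl and gel-filtration chromatography. ITC at 30 °C: 10 μM centrin titrated with 100 μM N-acetylated, C-amidated peptide in 50 mM MOPS, 100 mM NaCl, pH 7.5, plus 1 mM CaCl₂ or 2 mM EDTA. Dilution heats subtracted; data fitted for n, Ka and ΔH.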

[5] = tested on: HsCen1-T138D (phosphomimetic human centrin 1); experiment: ITC, peptide binding to HsCen1-T138D; conditions: EDTA; HsCen1-T138D versus HsCen1
[6] = tested on: HsCen1 (full-length human centrin 1); experiment: ITC, peptide binding to full-length HsCen1; conditions: centrin 1; +Ca2+ versus EDTA
Summary of the method: as §1

C-HsCen2-T138D = experiment: ITC, peptide binding to C-HsCen2 T138D; design: species or system human; conditions: versus C-HsCen2 wild type
Summary of the method: as §1

C-HsCen2 T138D-S158D = experiment: ITC, peptide binding to C-HsCen2 T138D-S158D; design: species or system human; conditions: versus C-HsCen2 wild type
Summary of the method: as §1

[7] = tested on: HsC1P (human centrin 1 phosphorylated by CK2 at T138); experiment: ITC, peptide binding to CK2-phosphorylated HsCen1; conditions: EDTA / absence of Ca2+; phosphorylated versus unphosphorylated centrin 1
C-HsCen2-S158D = experiment: ITC, peptide binding to C-HsCen2 S158D; design: species or system human; conditions: absence of Ca2+; versus C-HsCen2 wild type
Summary of the method: as §1

P17-XPC, 17-residue peptide of human XPC
Ka [1]: 3.34e+07 M⁻¹ | dH [1]: -23.6 kcal/mol | Ka [2]: 9.03e+06 M⁻¹ | Ka [3]: 4.55e+06 M⁻¹ | dH [3]: -30.2 kcal/mol | Ka [4]: 430000 M⁻¹ | dH [4]: -32.6 kcal/mol

325-MAVATGSWDSFLKIWN-340 [Trd]
factor of decrease of affinity by the T138E mutation (C-HsCen1-T138E): 7

846-NWKLLAKGLLIRERLKR-863 [P17-XPC]
factor of decrease of affinity by the T138D mutation (C-HsCen1-T138D): 2 | factor of reduction of binding by the T138D phosphomimetic mutation [5]: 4 | factor of increase of binding by the presence of Ca2+ [6]: 5 | factor of reduction of affinity by the T138D mutation (C-HsCen2-T138D; absence of Ca2+): 3 | factor of reduction of affinity by the T138D mutation (C-HsCen2-T138D; presence of Ca2+): 2 | factor of reduction of affinity by the T138D-S158D double mutation (C-HsCen2 T138D-S158D; absence of Ca2+): 9 | factor of reduction of affinity by the T138D-S158D double mutation (C-HsCen2 T138D-S158D; presence of Ca2+): 2 | factor of reduction of binding by phosphorylation at T138 [7]: 10 | factor of reduction of affinity by the S158D mutation (C-HsCen2-S158D): 3.7
